EP2 antag: EP2 receptor (human) inhibition; AID 1422; inhibition, % at 25 µM; C6 glioma cells expressing human EP2, cAMP TR-FRET; cells stimulated with saturating PGE2; P43116; 260,000 compounds, 0.52% hits;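 active = percent inhibition above 40 after rounding to a whole number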;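 note: rat C6 glioma host cells with rolipram phosphodiesterase inhibitor present; the protocol text gives 20 µM as final concentration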
Target sequence (P43116 whole entry, looked up): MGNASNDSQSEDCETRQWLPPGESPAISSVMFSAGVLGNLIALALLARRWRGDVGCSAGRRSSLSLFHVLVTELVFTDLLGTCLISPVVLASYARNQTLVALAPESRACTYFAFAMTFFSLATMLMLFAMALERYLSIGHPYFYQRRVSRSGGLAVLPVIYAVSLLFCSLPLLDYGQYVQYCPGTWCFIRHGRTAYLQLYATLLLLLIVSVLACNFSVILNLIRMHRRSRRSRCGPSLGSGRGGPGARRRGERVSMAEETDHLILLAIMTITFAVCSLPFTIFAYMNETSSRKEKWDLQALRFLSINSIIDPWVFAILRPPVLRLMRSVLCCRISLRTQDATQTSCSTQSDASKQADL
EP2 mod: modulators of human EP2 prostaglandin E2 receptor. EP2-expressing cells, cAMP HTRF FRET, PGE2 co-stimulation. induction, % at 25 µM. 260,000 compounds, 0.83% hits;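 active = compounds whose cAMP rise, as percent of the full-agonist control response, exceeds 60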;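 note: rat C6 glioma line stably carrying human EP2 under a CMV promoter; the protocol text gives 20 µM as final concentration; 100% = response of wells given 1 µM PGE2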
Hsp70 act: switches on Hsp70 transcription; activation, % at 10 µM; 200,000 compounds, 0.04% hits; HeLa Hsp70 promoter luciferase reporter, luminescence; scaled: vehicle 0, proteasome-inhibitor control 100%;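 active = activation above the mean across all tested compounds plus 3 SD, cutoff set per campaign, cut at about 5.5% in these data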;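 note: 100% = MG132 at 30 µM as the positive control and 0% = DMSO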
Dynein cargo inh: dynein cargo transport inhibition; z-score, hits read low; 3617.4 mouse cells, GR-EGFP nuclear translocation imaging; test concentration mostly 20 µM; stimulated with dexamethasone, 1 µM; hits give low values; 220,000 compounds, 0.47% hits; AID 1381;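 active = plate z-score of nuclear minus cytoplasmic receptor signal below a set negative limit, without overly bright fluorescence or cell loss, cut at about -3.5 in these data, passing the limit was not always enough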;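 note: z-score of nuclear minus cytoplasmic ring GR-EGFP intensity difference per well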
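Medium: Induction medium lacking tetracycline, stripped serum | Probe or stimulus: 1.0 µM final dexamethasone stimulus | Schedule: 48 h induction, then 1 h compound, then 30 min agonist, 37 °C | Signal: Automated 10x imaging of fixed Hoechst-stained cells | Evaluation: Per-cell GR-EGFP intensity, nucleus versus surrounding cytoplasmic ring, well-averaged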
Dynein inh conf: dynein cargo transport inhibition, confirmation | shares compounds with Dynein cargo inh | 3617.4 GR-EGFP nuclear translocation imaging, dexamethasone-induced | calls only at 20 µM | 1,000 compounds, 69% hits | AID 463116;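 active = inhibition of receptor movement into the nucleus at or above a set limit in both runs, with normal cell brightness and cell count; inconclusive = limit reached in only one run, brightness and count normal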;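 note: dexamethasone at 1 µM final in well for 30 min; nuclear minus cytoplasmic GR-EGFP mean intensity difference in channel 2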
An asterisk follows results filed as active; i = inactive; ? = inconclusive; / = no result given; + = active, no number. In the library only some 1.7% were active in any assay of this set; here they are far more common.

SMILES	EP2 antag	EP2 mod	Hsp70 act	Dynein cargo inh	Dynein inh conf
Cc1occc1-c1nnc(SCC(=O)N2CCOCC2)n1CC1CCCO1 (configuration not stated)	5	-5	/	/	/
COc1ccc(-n2c(SCC(=O)Nc3c(C)cccc3C)nnc2-c2cccnc2)cc1	10	-1	/	/	/
COc1cccc(/C=C/C(=O)c2cccc([N+](=O)[O-])c2)c1OC	4	4	0	-5.3*	+
Cc1nc(NC(=O)c2cccc(F)c2)sc1C(=O)N1CCCCC1	7	-15	/	/	/
CC1CCCC(C)N1C(=O)CSc1nnc(-c2ccncc2)n1Cc1ccccc1 (configuration not stated)	6	-72	/	/	/
CN(C)S(=O)(=O)c1cccc(-n2sc3ccccc3c2=O)c1	5	-48	0	-3.6*	i
COc1ccc2[nH]c(=O)c(CN(CCN(C)C)C(=O)NC3CCCCC3)cc2c1	9	-22	/	/	/
COCCNC(=O)c1cn(C[C@@H]2CCCN(C(=O)c3cscn3)C2)nn1	6	-8	/	/	/
CCN1C(=O)/C(=C\C(=O)c2cccs2)c2cc(Br)ccc21	8	-37	0	-1.5	/
O=c1c2ccccc2sn1-c1ccccc1	118*	-35	0	-5.2*	+
Nc1nc2ccc(S(=O)(=O)N3CCCCC3)cc2s1	26	-42	0	-4.1*	i
Cc1cc(C)n(-c2cc(C(C)(C)C)nc3c(-c4ccccc4)cnn23)n1	4	0	/	-0.13	/
Cc1ccc(-n2nnc3ccccc3c2=O)cc1C	9	12	0	0.037	/
COc1ccc(C(=O)n2nc(-c3ccco3)nc2SC)cc1OC	10	4	0	-4*	i
C=CCOc1ccccc1CNc1ccc2c(c1)OCCO2	20	4	-1	-0.017	/
CCC(C)(C)c1ccc(OCCCC[n+]2cccc(C)c2)c(C(C)(C)CC)c1	12	-62	0	-4.8*	i
O=C1/C(=C/c2ccccc2[N+](=O)[O-])COc2ccccc21	9	-25	2	-5.7*	+
Cn1c(=O)n(C)c2cc(C(=O)NC3(c4cccc(F)c4)CCCC3)ccc21	/	-10	/	/	/
CNCc1ccccc1Sc1cc(O)ccc1O	106*	-3	0	-4*	+
COCCNC(=O)/C(C#N)=C/C=C/c1ccccc1[N+](=O)[O-]	12	-24	1	-3.5*	+
COC(CN(C(=O)CCl)C(C(=O)NC1CCCCC1)c1ccc(Cl)cc1)OC (configuration not stated)	23	20	0	-4.1*	+
CCOC(=O)CC1C(=O)NCCN1c1nc2c(C)cccn2c(=O)c1/C=C1\SC(=S)N(CC(C)C)C1=O (configuration not stated)	13	-15	/	-3.5	/
Cc1ccc(-c2csc3nc(C)n(-n4c(C)ccc4C)c(=O)c23)o1	8	19	0	-4*	i
CCOc1cc(/C=C\[N+](=O)[O-])ccc1OCC(=O)Nc1ccccc1C	26	-38	0	-3.6*	+
COc1ccc(C(=O)/C=C/C(=O)N(CC(=O)NC2CCCCC2)Cc2ccccc2OC)c(O)c1	6	-48	0	-4.5*	+
SMILES	EP2 antag	EP2 mod	Hsp70 act	Dynein cargo inh	Dynein inh conf
O=[N+]([O-])c1cc(S(=O)(=O)N2CCCC2)ccc1O	11	30	0	-0.51	/
COc1cccc(/C=C/C(=O)c2cccc([N+](=O)[O-])c2)c1	12	3	0	-4.5*	+
Cn1cc(C(=O)CCl)c2ccccc21	11	-17	0	-4.8*	+
Cc1nn(C)cc1S(=O)(=O)NCCC1(Cc2ccccc2)CCOC(C)(C)C1 (configuration not stated)	7	-41	/	/	/
CC(C)CN1C(=O)/C(=C/c2c(N3CCc4ccccc4C3)nc3ccccn3c2=O)SC1=S	10	35	/	-8.6	i
Cn1cc([N+](=O)[O-])c(C(=O)Nc2cc(Oc3ccccc3)cc([N+](=O)[O-])c2)n1	6	-20	1	-3.9*	+
CC1=NN(c2ccccc2)C(=O)/C1=C\C=C\c1ccccc1	9	-47	/	-5.3*	+
CCCCCCN1C=CC(=C/C=C(\C#N)C(=O)OCC)C=C1	7	3	-1	-3.8	?
Cc1cccc2cc3c(N)c(C(=O)Nc4ccc(N5CCOCC5)cc4)sc3nc12	15	-59	0	-0.49	/
CC(c1ccccc1)N1CCN(C(=O)CCl)CC1 (configuration not stated)	17	20	0	-4.9*	i
COc1ccccc1C(=O)Nc1ccc2oc(=O)ccc2c1	14	-30	/	/	/
CCC(=O)c1ccc(-c2ccccc2)cc1	12	-7	0	2	/
CC(=O)NC1=NN(C(C)=O)C2(S1)C(=O)N(CCc1ccccc1)c1ccc(F)cc12 (configuration not stated)	14	-16	/	/	/
Cc1c(-c2ccc(O)cc2)nc2nc(-c3ccccc3)c(-c3ccccc3)nn12	4	33	/	-5.3	+
CC(=O)N(C1CC(C)C(C#N)(C#N)C1(C#N)C#N)N(C)C (configuration not stated)	6	-52	0	-6.8*	+
COc1ccc(OC)c(C(C)NC(=O)C2CCCN(c3nc(C)cc(C)n3)C2)c1 (configuration not stated)	9	4	/	/	/
Cc1cc(C)c2c(=O)n(CC(=O)NCCCN3CCN(c4ccccc4F)CC3)sc2n1	/	-63	0	-7.9*	+
COc1cccc(C(=O)Oc2ccccc2/C=C\C(=O)c2cc3ccccc3o2)c1	7	39	0	-4*	+
COc1ccc(N2C(=O)CC(Sc3nnnn3-c3ccc(F)cc3)C2=O)cc1 (configuration not stated)	4	16	0	-4	+
COc1ccc(C(=O)/C=C/C(=O)N(CC(=O)NC2CCCCC2)CC2CCCO2)c(O)c1 (configuration not stated)	12	-50	0	-4.7	+
CCOP(=O)(OCC)c1nc(-c2cccc([N+](=O)[O-])c2)oc1N1CCCCC1	8	-13	0	0.41	/
O=C(c1ccc(OC2CSC2)cc1)N1CCCCC1c1nc2ccccc2[nH]1 (configuration not stated)	/	-36	/	/	/
O=C(Nc1ccn([C@H]2CC[C@@H](CO)O2)c(=O)n1)c1ccccc1	10	1	/	1.1	/
CC1CCN(S(=O)(=O)c2cccc(S(=O)(=O)N3CCC(C)CC3)c2)CC1	21	-25	/	/	/
CSc1nc(Sc2ccc(Cl)cc2)c2ccccc2n1	/	48	0	-0.23	/
Cc1ccc(NC(=O)C2CCN(c3nccc(C)n3)CC2)c(C)c1	17	6	/	/	/
COc1cccc(-n2nnnc2S(C)(=O)=O)c1	19	-9	0	-4.5*	+
CCOc1cc2c(cc1CN1CCC(O)(c3ccccc3F)CC1)OCO2	3	-76	/	/	/
